From ChEMBL document CHEMBL4673335, “Store-Operated Calcium Entry as a Therapeutic Target in Acute Pancreatitis: Discovery and Development of Drug-Like SOCE Inhibitors” (J Med Chem, 2020)
Values after ≈ are worked out from the molar mass of the structure shown. Active and inactive are the calls of the source. The calls are words filed in the database; no cut-off is given here.

What was measured:
[1] = Half life in C57BL/6 mouse ip dosed as single administration measured up to 24 hrs; conditions: in vivo
[2] = target: T1, ORAI1/STIM1 (Homo sapiens) (UniProt Q96D31+Q13586); assay: Inhibition of STIM1/Orai1 (unknown origin) expressed in HEK293 cells assessed as reduction in tBHQ-induced calcium response at 10 uM relative to control; type: cell-based
T1 sequence (Q13586 23-685 partner limits assumed): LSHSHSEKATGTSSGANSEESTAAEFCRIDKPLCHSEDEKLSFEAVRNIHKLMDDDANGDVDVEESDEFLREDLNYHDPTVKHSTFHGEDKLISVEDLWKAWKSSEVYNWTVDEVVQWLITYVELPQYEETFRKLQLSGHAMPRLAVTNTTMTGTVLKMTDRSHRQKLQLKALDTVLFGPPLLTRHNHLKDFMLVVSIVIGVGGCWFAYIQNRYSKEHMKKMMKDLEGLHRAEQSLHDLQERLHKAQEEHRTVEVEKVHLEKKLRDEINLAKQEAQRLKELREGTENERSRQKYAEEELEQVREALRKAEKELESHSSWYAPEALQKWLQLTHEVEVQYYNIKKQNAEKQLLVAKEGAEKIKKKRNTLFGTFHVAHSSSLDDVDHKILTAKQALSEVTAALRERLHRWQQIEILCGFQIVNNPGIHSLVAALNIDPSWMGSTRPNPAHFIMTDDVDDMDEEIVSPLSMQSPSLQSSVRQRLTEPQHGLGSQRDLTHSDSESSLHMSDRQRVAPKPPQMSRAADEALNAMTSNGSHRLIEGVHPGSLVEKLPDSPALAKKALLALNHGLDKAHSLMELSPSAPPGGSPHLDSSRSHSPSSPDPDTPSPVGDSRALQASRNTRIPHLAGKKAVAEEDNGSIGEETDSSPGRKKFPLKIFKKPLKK
T1 sequence (Q96D31 whole entry): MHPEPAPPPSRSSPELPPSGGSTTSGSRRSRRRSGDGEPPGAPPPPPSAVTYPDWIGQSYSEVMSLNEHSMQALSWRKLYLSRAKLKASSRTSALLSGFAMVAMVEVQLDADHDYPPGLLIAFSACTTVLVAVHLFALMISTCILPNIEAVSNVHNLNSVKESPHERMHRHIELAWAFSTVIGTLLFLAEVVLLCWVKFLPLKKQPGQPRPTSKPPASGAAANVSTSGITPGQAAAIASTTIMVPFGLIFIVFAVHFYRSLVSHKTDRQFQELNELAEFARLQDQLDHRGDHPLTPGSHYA
Procedure, shortened: (§1)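 HEK cells, calcium imaging by fluorescence microscopy. Ca2+ added after 600 s and intracellular levels recorded. Traces averaged over 200 cells, then scored as AUC, peak amplitude and slope of the Ca2+ rise versus untreated control. Compound working solutions diluted from a 50 mM DMSO stock to 0.1% DMSO in physiologic buffer.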

[3] = target: ORAI1/STIM1 (Homo sapiens, UniProt Q13586+Q96D31); assay: Inhibition of STIM1/Orai1 (unknown origin) expressed in HEK293 cells assessed as reduction in tBHQ-induced calcium response; type: cell-based
Chain of ORAI1/STIM1 (Q96D31 whole entry): as above
Chain of ORAI1/STIM1 (Q13586 whole entry): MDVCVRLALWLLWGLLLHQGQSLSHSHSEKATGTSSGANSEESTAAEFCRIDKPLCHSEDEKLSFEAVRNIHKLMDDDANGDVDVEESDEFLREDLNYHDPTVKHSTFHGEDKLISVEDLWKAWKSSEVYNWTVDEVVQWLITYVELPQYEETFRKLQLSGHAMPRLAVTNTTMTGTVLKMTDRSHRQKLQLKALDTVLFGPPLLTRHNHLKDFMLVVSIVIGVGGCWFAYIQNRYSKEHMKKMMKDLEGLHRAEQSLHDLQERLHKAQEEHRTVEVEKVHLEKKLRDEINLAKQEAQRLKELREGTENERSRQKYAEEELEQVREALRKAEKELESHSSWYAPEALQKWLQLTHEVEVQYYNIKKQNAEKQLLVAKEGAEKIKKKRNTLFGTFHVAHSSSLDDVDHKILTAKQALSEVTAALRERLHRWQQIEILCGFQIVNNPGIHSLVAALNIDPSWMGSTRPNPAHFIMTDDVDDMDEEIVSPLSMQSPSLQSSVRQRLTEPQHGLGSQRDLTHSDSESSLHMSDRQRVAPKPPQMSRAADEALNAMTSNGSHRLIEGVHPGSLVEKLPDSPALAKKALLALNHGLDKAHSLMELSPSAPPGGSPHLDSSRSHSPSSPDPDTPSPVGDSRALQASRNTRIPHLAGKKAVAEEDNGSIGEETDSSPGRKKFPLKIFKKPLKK

[4] = target: T1, ORAI1/STIM1 (Homo sapiens); assay: Inhibition of STIM1/Orai1 (unknown origin) expressed in HEK293 cells assessed as reduction in tBHQ-induced calcium response by measuring decrease in calcium entry AUC at 10 uM relative to control; type: cell-based
Procedure, shortened: as §1

[5] = target: T1, ORAI1/STIM1 (Homo sapiens); assay: Inhibition of STIM1/Orai1 (unknown origin) expressed in HEK293 cells assessed as reduction in tBHQ-induced calcium response by measuring decrease in peak amplitude of calcium entry at 10 uM relative to control; type: cell-based
Procedure, shortened: as §1

[6] = target: T1, ORAI1/STIM1 (Homo sapiens); assay: Inhibition of STIM1/Orai1 (unknown origin) expressed in HEK293 cells assessed as reduction in tBHQ-induced calcium response by measuring decrease in slope of calcium entry at 10 uM relative to control; type: cell-based
Procedure, shortened: as §1

[7] = Thermodynamic aqueous solubility; type: physicochemical; conditions: read-out: Therm_solubility
Procedure, shortened: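 About 3 mg compound in 3 mL deionized water, vortexed, sonicated 5 min, then shaken overnight at 25 °C. Filtered through a 0.22 μm membrane, DMSO added, diluted about 1:10 in water. Quantified by LC–UV against DMSO standard solutions.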

[8] = Metabolic stability in mouse liver microsomes assessed as compound remaining after 1 hr; type: ADME, Microsome; conditions: read-out: Stabilty
Procedure, shortened: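 Pooled male CD-1 mouse liver microsomes (20 mg/mL protein stock), NADPH-activated. Substrate at 5 μM. Residual parent measured after 1 h incubation.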

[9] = Inhibition of CRAC (unknown origin); set-up: species or system Homo sapiens
[10] = system: HEK293; assay: Cytotoxicity in HEK293 cells assessed as cell viability at 10 uM after 24 hrs by MTT assay; type: cell-based; conditions: human, hek293, 24 h
Procedure, shortened: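 MTT viability assay. HEK cells seeded at 20,000 per well, treated 24 h after plating for a further 24 h. MTT at 0.25 mg/mL final for 60 min at 37 °C. Crystals dissolved in isopropyl alcohol/HCl (1 M), absorbance read at 570 nm. Compounds diluted to 0.1% DMSO in culture medium.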

[11] = system: HEK293; assay: Cytotoxicity in HEK293 cells assessed as cell viability at 50 uM after 72 hrs by MTT assay; type: cell-based; conditions: human, hek293, 72 h
Procedure, shortened: (§2)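 MTT viability in HEK cells after 72 h treatment at 50 μM, with or without 100 μM uridine. MTT at 0.25 mg/mL final for 60 min at 37 °C, solubilized in isopropyl alcohol/HCl (1 M), absorbance read at 570 nm. Mean ± SEM, Student t-test against control.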

[12] = system: HEK293; assay: Cytotoxicity in HEK293 cells assessed as cell viability at 50 uM after 72 hrs in presence of excess uridine by MTT assay; type: cell-based; conditions: human, hek293, 72 h
Procedure, shortened: as §2

[13] = Drug metabolism in mouse liver microsomes assessed as amide hydrolysis; type: ADME, Microsome
Procedure, shortened: (§3)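 Pooled male CD-1 mouse liver microsomes, phase I and glucuronidation (phase II) incubations. Substrate at 50 μM. Metabolites characterized by HRMS. For metabolic activation studies, 3 mM GSH added as trapping agent.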

[14] = Drug metabolism in mouse liver microsomes assessed as O-demethylation; type: ADME, Microsome
Procedure, shortened: as §3

[15] = Thermodynamic aqueous solubility at 6 mg/mL in saline containing 10% DMSO + 20% PEG400; conditions: buffer
[16] = system: Mus musculus; assay: Anti pancreatitis activity in C57BL/6 mouse model of cerulein-induced acute pancreatitis assessed as amelioration of histological scores at 10 mg/kg, ip administered 30 and 150 mins after the first cerulein injection measured 5 hrs after first cerulein injection by H and E staining based assay; type: functional, organism-based
Procedure, shortened: (§4)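 Acute pancreatitis induced in mice by i.p. cerulein injections. Test agent given i.p. at 10 mg/kg, 30 and 150 min after the first cerulein injection. Pancreas collected 5 h after the first cerulein injection, H&E stained and scored histologically for inflammation and edema.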

[17] = system: Mus musculus; assay: Anti pancreatitis activity in C57BL/6 mouse model of cerulein-induced acute pancreatitis assessed as reduction of inflammation and edema at 10 mg/kg, ip administered 30 and 150 mins after the first cerulein injection measured 5 hrs after first cerulein injection by H and E staining based assay; type: functional, organism-based
Procedure, shortened: as §4

[18] = target: T1, ORAI1/STIM1 (Homo sapiens); assay: Activation of STIM1/Orai1 (unknown origin) expressed in HEK293 cells assessed as increase in tBHQ-induced calcium response by measuring increase in peak amplitude of calcium entry at 10 uM relative to control; type: cell-based; conditions: filed as opener, dose 3.0 µM, in the assay text read “at 3 uM” for “at 10 uM”
Procedure, shortened: as §1

[19] = target: T1, ORAI1/STIM1 (Homo sapiens); assay: Activation of STIM1/Orai1 (unknown origin) expressed in HEK293 cells assessed as increase in tBHQ-induced calcium response by measuring increase in AUC of calcium entry at 10 uM relative to control; type: cell-based; conditions: filed as opener, dose 3.0 µM, in the assay text read “at 3 uM” for “at 10 uM”
Procedure, shortened: as §1

[20] = Drug metabolism in mouse liver microsomes assessed as O-demethylation by high-resolution mass spectrometry; type: ADME, Microsome
Procedure, shortened: as §3

[21] = Drug metabolism in mouse liver microsomes assessed as oxidation by high-resolution mass spectrometry; type: ADME, Microsome
Procedure, shortened: as §3

[22] = Drug metabolism in mouse liver microsomes assessed as hydroxylation by high-resolution mass spectrometry; type: ADME, Microsome
Procedure, shortened: as §3

[23] = Drug metabolism in mouse liver microsomes assessed as acyl glucuronide metabolite formation in presence of UDPGA by high-resolution mass spectrometry; type: ADME, Microsome
Procedure, shortened: as §3

[24] = Half life in C57BL/6 mouse at 7 mg/kg, iv dosed as single administration measured up to 24 hrs; type: ADME, organism-based; conditions: in vivo
[25] = Clearance in C57BL/6 mouse at 7 mg/kg, iv dosed as single administration measured up to 24 hrs; type: ADME, organism-based; conditions: in vivo
[26] = Volume of distribution in C57BL/6 mouse at 7 mg/kg, iv dosed as single administration measured up to 24 hrs; type: ADME, organism-based; conditions: in vivo
[27] = Cmax in C57BL/6 mouse at 7 mg/kg, iv dosed as single administration measured up to 24 hrs; type: ADME, organism-based; set-up: route intravenous, dose 7 mg/kg, time <=24; conditions: in vivo
[28] = system: HEK293; assay: Cytotoxicity in HEK293 cells assessed as cell viability up to 60 uM after 72 hrs in presence of excess uridine by MTT assay; type: cell-based; conditions: human, hek293, 72 h
[29] = dose 3.0 µM, in the assay text read “at 3 uM” for “at 10 uM”

SMILES | IC50 [3] [nM] | inhibition [4] | inhibition [5] | inhibition [6] | solubility thermodynamic [7] [µg/mL] | remaining at 1 h [8] [%] | Activity [10] [%] | other results
CCCC(C)OC(=O)c1cnn(-c2ccc(-n3cc(-c4cccc(C(=O)O)c4)nn3)cc2)c1C(F)(F)F (stereo not given) |  |  |  |  |  |  |  | half-life [1]: 1.3 h
COc1cccc(-c2ccc(-c3cn(-c4cccc(C(=O)O)c4)nn3)cc2)c1OC | 781 | Active | Active | Active |  |  |  | inhibition ([2]; dose 10.0 µM): 93.3%
COc1cccc(-c2ccc(-n3cc(-c4cccc(C(=O)[O-])c4)nn3)cc2)c1.[Na+] |  |  |  |  | 856 | 91 |  | 
O=C(O)c1cccc(-c2cn(-c3ccc(-c4ccc5c(c4)OCCO5)cc3)nn2)c1 |  | Active | Active | Active |  |  |  | inhibition ([2]; dose 10.0 µM): 77.5%
COc1cccc(-c2ccc(-n3cc(-c4cccc(C(=O)O)c4)nn3)cc2)c1 [listing 1 of 2 here] |  | Active | Active | Active |  |  |  | inhibition [2, 29]: 85.1%
COc1ccc(OC)c(-c2ccc(NC(=O)c3ccncc3F)cc2)c1 | 228 | Active | Active | Active | 0.28 (≈ 0.795 µM) | 15 | 75.8 | IC50 [9]: 1400 nM; inhibition ([2]; dose 10.0 µM): 90.8%; Activity [11]: Toxic; Activity [12]: Non-Toxic; Drug metabolism [13]: Metabolite_Detected; Drug metabolism [14]: Metabolite_Detected
COc1ccc(F)c(-c2ccc(-c3cn(-c4cccc(C(=O)O)c4)nn3)cc2)c1 | 866 | Active | Active | Active |  |  | 92.3 | inhibition ([2]; dose 10.0 µM): 88.9%
O=C(O)c1cccc(-c2cn(-c3ccc(-c4cccc5c4OCCO5)cc3)nn2)c1 | 1620 | Active | Active | Active |  |  | 90.5 | inhibition [2, 29]: 70.9%
COc1ccc(F)c(-c2ccc(-n3cc(-c4cccc(C(=O)[O-])c4)nn3)cc2)c1.[Na+] |  |  |  |  | 1170 | 93 |  | 
COc1cccc(-c2ccc(-n3cc(-c4cccc(C(=O)[O-])c4)nn3)cc2)c1OC.[Na+] |  |  |  |  | 1530 | 75 |  | Therm_solubility [15]: Soluble
COc1ccc(F)c(-c2ccc(-n3cc(-c4cccc(C(=O)O)c4)nn3)cc2)c1 [listing 1 of 2 here] | 361 |  |  |  |  |  | 91.1 | Activity [11]: Non-Toxic; Activity [12]: Non-Toxic
COc1ccc(F)c(-c2ccc(-n3cc(-c4cccc(C(=O)O)c4)nn3)cc2)c1 [listing 2 of 2 here] |  | Active | Active | Active |  |  |  | inhibition ([2]; dose 10.0 µM): 74.7%
COc1cccc(-c2ccc(-n3cc(-c4cccc(C(=O)O)c4)nn3)cc2)c1OC [listing 1 of 2 here] |  | Active | Active | Active |  |  |  | inhibition [2, 29]: 96.5%; Activity [16]: Active; Activity [17]: Active
COc1cc(OC)cc(-c2ccc(-n3cc(-c4cccc(C(=O)O)c4)nn3)cc2)c1 [listing 1 of 2 here] | 802 |  |  |  |  |  | 94.3 | Activity [11]: Non-Toxic; Activity [12]: Non-Toxic
O=C([O-])c1cccc(-c2cn(-c3ccc(-c4ccc5c(c4)OCCO5)cc3)nn2)c1.[Na+] |  |  |  |  | 668 | 94 |  | 
COc1cccc(OC)c1-c1ccc(-c2cn(-c3cccc(C(=O)O)c3)nn2)cc1 |  |  |  |  |  |  |  | Activity [18]: Active; Activity [19]: Active
COc1cc(OC)cc(-c2ccc(-n3cc(-c4cccc(C(=O)O)c4)nn3)cc2)c1 [listing 2 of 2 here] |  | Active | Active | Active |  |  |  | inhibition [2, 29]: 73.8%
COc1cccc(-c2ccc(-n3cc(-c4cccc(C(=O)O)c4)nn3)cc2)c1 [listing 2 of 2 here] | 807 |  |  |  |  |  |  | Activity [11]: Non-Toxic; Activity [12]: Non-Toxic
COc1cc(OC)cc(-c2ccc(-n3cc(-c4cccc(C(=O)[O-])c4)nn3)cc2)c1.[Na+] |  |  |  |  | 18.7 | 92 |  | 
COc1cccc(-c2ccc(-n3cc(-c4cccc(C(=O)O)c4)nn3)cc2)c1OC [listing 2 of 2 here] | 851 |  |  |  |  |  | 85.6 | Activity [11]: Non-Toxic; Activity [12]: Non-Toxic; Drug metabolism [20]: Metabolite_Detected; Drug metabolism [21]: Metabolite_Detected; Drug metabolism [22]: Metabolite_Detected; Drug metabolism [23]: Metabolite_Detected; t1/2 [24]: 3.2 h; CL [25]: 8.3 mL/min/kg; Vd [26]: 2.3 L/kg; Cmax [27]: 16800 ng/mL; Activity [28]: Non-Toxic
